Reference: ChEMBL document CHEMBL1123109, “Alkyl esters of 3-adenin-9-yl-2-hydroxypropanoic acid: a new class of broad-spectrum antiviral agents” (1985)
Converted amounts (≈) assume the structure as drawn.

Experiments:
Type in all cases: functional
[1] = tested on: Vesicular stomatitis virus; assay: Inhibition of Vesicular stomatitis virus induced cytopathicity in BALB/3T3 cells.; conditions: in Mus musculus
Method in brief: (§1)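 Vesicular stomatitis virus was inoculated at 100 CCID50 (100× the dose infecting 50% of cells) in each cell type: human embryonic skin-muscle fibroblasts, LR-strain trisomy-21 fibroblasts, HEp-2, CV-1, BS-C-1, Balb/3T3, RK13, human kidney, HeLa and Vero. CPE was read at 1–2 days in every cell type, once complete in untreated infected controls. The MIC is the concentration giving a 50% reduction in cytopathogenicity.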

[2] = tested on: Vesicular stomatitis virus; assay: Inhibition of Vesicular stomatitis virus induced cytopathicity in BS-C-1 cells.; method in brief: as §1
[3] = tested on: Vesicular stomatitis virus; assay: Inhibition of Vesicular stomatitis virus induced cytopathicity in CV-1 cells.; method in brief: as §1
[4] = tested on: Vesicular stomatitis virus; assay: Inhibition of Vesicular stomatitis virus induced cytopathicity in E6SM cells.; method in brief: as §1
HK [5] = assay: Minimum inhibitory concentration which is required to reduce virus-induced cytopathogenicity by 50% against Vesicular stomatitis virus in human kidney,; method in brief: as §1
[6] = tested on: Vesicular stomatitis virus; assay: Inhibition of Vesicular stomatitis virus induced cytopathicity in HEp-2 cells.; method in brief: as §1
Coxsackievirus B4 = assay: Inhibition of Coxsackie B4 virus induced cytopathicity in HeLa cells.; conditions: Enterovirus B
[7] = tested on: Vesicular stomatitis virus; assay: Inhibition of Vesicular stomatitis virus induced cytopathicity in HeLa cells.; method in brief: as §1
HeLa = assay: Cytotoxic concentration against HeLa cells.; conditions: Homo sapiens
Method in brief: (§2)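 Uninfected cells were incubated with compound for the same duration as the matching antiviral assay. The minimum cytotoxic concentration is the lowest one causing a microscopically detectable change in normal cell morphology.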

PRK = assay: Cytotoxic concentration against PRK cells.; conditions: Oryctolagus cuniculus; method in brief: as §2
Human alphaherpesvirus 1 = assay: Inhibition of HSV-1 induced cytopathicity in PRK cells.
Vaccinia virus = assay: Inhibition of Vaccinia virus induced cytopathicity in PRK cells.; conditions: Orthopoxvirus vaccinia
[8] = tested on: Vesicular stomatitis virus; assay: Inhibition of Vesicular stomatitis virus induced cytopathicity in PRK cells.
Oryctolagus cuniculus [9] = organism: Oryctolagus cuniculus; assay: Inhibitory effects on DNA, RNA, and Protein synthesis in rabbit kidney cells was evaluated for incorporation of [4,5-3H]leucine; conditions: read-out: ID50 (the source's name)
Oryctolagus cuniculus [10] = organism: Oryctolagus cuniculus; assay: Inhibitory effects on DNA, RNA, and Protein synthesis in rabbit kidney cells was evaluated for incorporation of [5-3H]-Urd; conditions: read-out: ID50 (the source's name)
[11] = tested on: Vesicular stomatitis virus; assay: Inhibition of Vesicular stomatitis virus induced cytopathicity in RK13 cells.; method in brief: as §1
[12] = tested on: Vesicular stomatitis virus; assay: Inhibition of Vesicular stomatitis virus induced cytopathicity in T-21 cells.; method in brief: as §1
Vero = assay: Cytotoxic concentration against Vero cells.; conditions: Chlorocebus sabaeus; method in brief: as §2
Sindbis virus = assay: Inhibition of Sindbis virus induced cytopathicity in vero cells.
[13] = tested on: Vesicular stomatitis virus; assay: Inhibition of Vesicular stomatitis virus induced cytopathicity in Vero cells.; method in brief: as §1
Measles morbillivirus = assay: Inhibition of Measles virus induced cytopathicity in vero cells.
Human respirovirus 3 = assay: Inhibition of parainfluenza virus-3 induced cytopathicity in vero cells.
[14] = tested on: Mammalian orthoreovirus 1; assay: Inhibition of Reo virus-1 induced cytopathicity in vero cells.
Poliovirus 1 = assay: Inhibition of polio virus 1 induced cytopathicity in HeLa cells.; conditions: Enterovirus C
Oryctolagus cuniculus [15] = organism: Oryctolagus cuniculus; assay: Inhibitory effects on DNA, RNA, and Protein synthesis in rabbit kidney cells was evaluated for incorporation of [methyl-3H]dThd]; conditions: read-out: ID50 (the source's name)
HK [16] = assay: Minimum inhibitory concentration which is required to reduce virus-induced cytopathogenicity by 50% against Vesicular stomatitis virus in human kidney; method in brief: as §1

SMILES | MIC [1] | MIC [2] | MIC [3] | MIC [4] | MIC [6] | MIC (Coxsackievirus B4) | MIC [7] | MCC (HeLa) | MCC (PRK) | MIC (Human alphaherpesvirus 1) | MIC (Vaccinia virus) | MIC [8] | MIC [11] | MIC [12] | MCC (Vero) | MIC (Sindbis virus) | MIC [13] | MIC (Measles morbillivirus) | MIC (Human respirovirus 3) | MIC [14] | further results
CCCCCOC(=O)C(O)Cn1cnc2c(N)ncnc21 (configuration not stated) | > 200 µg/mL | 100 µg/mL (≈ 341 µM) | 300 µg/mL (≈ 1020 µM) | 3 µg/mL (≈ 10.2 µM) | 2 µg/mL (≈ 6.82 µM) | > 400 µg/mL | 10 µg/mL (≈ 34.1 µM) | > 400 µg/mL | 200 µg/mL | > 200 µg/mL | 70 µg/mL (≈ 239 µM) | 10 µg/mL (≈ 34.1 µM) | 100 µg/mL (≈ 341 µM) | 1 µg/mL (≈ 3.41 µM) | 200 µg/mL | 200 µg/mL (≈ 682 µM) | 20 µg/mL (≈ 68.2 µM) | 70 µg/mL (≈ 239 µM) | 70 µg/mL (≈ 239 µM) | 30 µg/mL (≈ 102 µM) | MIC (HK [5]): 20 µg/mL (≈ 68.2 µM); IC50 (Oryctolagus cuniculus [9]): 215 µg/mL (≈ 733 µM); IC50 (Oryctolagus cuniculus [10]): 21 µg/mL (≈ 71.6 µM); MIC (Poliovirus 1): > 400 µg/mL; IC50 (Oryctolagus cuniculus [15]): 151 µg/mL (≈ 515 µM)
CC(C)CCOC(=O)C(O)Cn1cnc2c(N)ncnc21 (configuration not stated) | 200 µg/mL (≈ 682 µM) | 70 µg/mL (≈ 239 µM) | 200 µg/mL (≈ 682 µM) | 2 µg/mL (≈ 6.82 µM) | 1 µg/mL (≈ 3.41 µM) | > 400 µg/mL | 3 µg/mL (≈ 10.2 µM) | 400 µg/mL | 400 µg/mL | > 400 µg/mL | 10 µg/mL (≈ 34.1 µM) | 3 µg/mL (≈ 10.2 µM) | 100 µg/mL (≈ 341 µM) | 1 µg/mL (≈ 3.41 µM) | 400 µg/mL | 200 µg/mL (≈ 682 µM) | 15 µg/mL (≈ 51.1 µM) | 12 µg/mL (≈ 40.9 µM) | > 200 µg/mL | 30 µg/mL (≈ 102 µM) | MIC (HK [5]): 10 µg/mL (≈ 34.1 µM); IC50 (Oryctolagus cuniculus [9]): 228 µg/mL (≈ 777 µM); IC50 (Oryctolagus cuniculus [10]): 29 µg/mL (≈ 98.9 µM); MIC (Poliovirus 1): > 400 µg/mL; IC50 (Oryctolagus cuniculus [15]): 114 µg/mL (≈ 389 µM)
CC(C)COC(=O)C(O)Cn1cnc2c(N)ncnc21 (configuration not stated) | 300 µg/mL (≈ 1070 µM) | 100 µg/mL (≈ 358 µM) | 200 µg/mL (≈ 716 µM) | 5 µg/mL (≈ 17.9 µM) | 1 µg/mL (≈ 3.58 µM) | > 400 µg/mL | 10 µg/mL (≈ 35.8 µM) | > 400 µg/mL | > 400 µg/mL | > 400 µg/mL | 3 µg/mL (≈ 10.7 µM) | 1 µg/mL (≈ 3.58 µM) | 30 µg/mL (≈ 107 µM) | 1 µg/mL (≈ 3.58 µM) | > 400 µg/mL | > 400 µg/mL | 30 µg/mL (≈ 107 µM) | 40 µg/mL (≈ 143 µM) | 20 µg/mL (≈ 71.6 µM) | 150 µg/mL (≈ 537 µM) | MIC (HK [5]): 20 µg/mL (≈ 71.6 µM); IC50 (Oryctolagus cuniculus [9]): > 277 µg/mL; IC50 (Oryctolagus cuniculus [10]): 34 µg/mL (≈ 122 µM); MIC (Poliovirus 1): > 400 µg/mL; IC50 (Oryctolagus cuniculus [15]): 242 µg/mL (≈ 866 µM)
CCCCCCCCOC(=O)C(O)Cn1cnc2c(N)ncnc21 (configuration not stated) | 100 µg/mL (≈ 298 µM) | > 100 µg/mL | > 100 µg/mL | 7 µg/mL (≈ 20.9 µM) | 2 µg/mL (≈ 5.96 µM) | > 100 µg/mL | 1 µg/mL (≈ 2.98 µM) | 100 µg/mL | 100 µg/mL | > 100 µg/mL | 7 µg/mL (≈ 20.9 µM) | 7 µg/mL (≈ 20.9 µM) | 30 µg/mL (≈ 89.4 µM) | 0.5 µg/mL (≈ 1.49 µM) | 200 µg/mL | 30 µg/mL (≈ 89.4 µM) | 100 µg/mL (≈ 298 µM) | 70 µg/mL (≈ 209 µM) | 15 µg/mL (≈ 44.7 µM) | 7 µg/mL (≈ 20.9 µM) | MIC (HK [16]): 15 µg/mL (≈ 44.7 µM); MIC (Poliovirus 1): > 100 µg/mL
